In assay [1] the target is T1, Snake venom metalloproteinase neuwiedase (Bothrops pauloensis, UniProt Q9I9R4).
T1 sequence (Q9I9R4 whole entry): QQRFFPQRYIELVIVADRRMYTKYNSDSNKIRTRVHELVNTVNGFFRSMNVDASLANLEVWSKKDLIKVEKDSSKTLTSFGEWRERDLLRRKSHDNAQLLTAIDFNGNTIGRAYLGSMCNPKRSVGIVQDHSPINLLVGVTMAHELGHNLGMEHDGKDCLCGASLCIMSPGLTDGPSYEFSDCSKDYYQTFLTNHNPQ
As to the kind of experiment: Inhibition of Bothrops pauloensis MP1 assessed as reduction in azocaseinolytic activity after 30 mins. The essentials:
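Purified BpMP-I (7.5 μg per reaction) was preincubated with compound for 30 min at 37 °C. It was then added to azocasein (1 mg/mL) in 0.05 M Tris–HCl pH 7.8 with 0.15 M NaCl and incubated for 30 min at 37 °C. The reaction was stopped with 20% TCA, held 30 min at room temperature and centrifuged. Supernatant was read at A405. IC50 is the concentration giving 50% loss of azocaseinolytic activity.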

In assay [2] the test system is Snake venom. As to the kind of experiment: Antihemorrhagic activity in Bothrops pauloensis crude venom injected Swiss mouse assessed as reduction in hemorrhagic halo at 1:20 venom to compound ratio administered via intradermal route. It counts as functional.
Assay [3] deals with Snake venom. In words: Antihemorrhagic activity in Bothrops pauloensis crude venom injected Swiss mouse assessed as reduction in hemorrhagic halo at 1:1 venom to compound ratio administered via intradermal route. It counts as functional. Further details: scale not given: the % may be the effect or the level left; call rule not given here.
In assay [4] the test system is Snake venom. In words: Antihemorrhagic activity in Bothrops pauloensis crude venom injected Swiss mouse assessed as reduction in hemorrhagic halo at 1:5 venom to compound ratio administered via intradermal route. Type of assay: functional. Further details: scale not given: the % may be the effect or the level left.
In assay [5] the test system is Snake venom. As to the kind of experiment: Antihemorrhagic activity in Bothrops pauloensis crude venom injected Swiss mouse assessed as reduction in hemorrhagic halo at 1:10 venom to compound ratio administered via intradermal route. Type of assay: functional. Further details: scale not given: the % may be the effect or the level left.
Assay [6] concerns Snake venom. As to the kind of experiment: Antihemorrhagic activity in Bothrops pauloensis crude venom injected Swiss mouse assessed as reduction in hemorrhagic halo at 1:1 to 1:20 venom to compound ratio administered via intradermal route. It counts as functional.
Assay [7] deals with Snake venom. As to the kind of experiment: Antihemorrhagic activity in Bothrops pauloensis crude venom injected Swiss mouse assessed as reduction in hemorrhagic halo at 1:10 venom to compound ratio administered via intradermal route 10 mins after venom injection. It counts as functional. Set-up: scale not given: the % may be the effect or the level left. The essentials:
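Treatment protocol in Swiss male mice (n = 4, 18–22 g). B. pauloensis crude venom (16.3 μg, two minimum hemorrhagic doses) was injected intradermally in the dorsal region. Compound followed 10 min later by the same route at 1:10 venom/compound (w/w). At 150 min the mice were anesthetized and killed, and the skin halo was measured by caliper. Results are percent inhibition versus venom-only controls, mean ± SD.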

Molecules are shown by their SMILES.

From ChEMBL document CHEMBL4130559, “Structure-Based Discovery of Thiosemicarbazone Metalloproteinase Inhibitors for Hemorrhage Treatment in Snakebites” (ACS Med Chem Lett, 2017) come the findings set out here.

Take `NC(=O)N/N=C/c1cccc(O)c1`: the IC50 (commonly the concentration at which inhibition is half-maximal) in assay [1] was “Not Active”.

As to `NC(=O)N/N=C/c1ccc(O)cc1`, the IC50 result in assay [1] was “Not Active”.

In the case of `COc1ccc(/C(CCC(=O)O)=N/NC(N)=S)cc1`, the IC50 in assay [1] (read-out: IC50) turned out to be 0.0791 mM. For the same compound, the “inhibition (INH)” value with Snake venom [2] is given as 43%. For the compound `NC(=O)N/N=C/c1ccc(C(=O)O)cc1`, the IC50 entry in assay [1] is “Not Active”.

Turning to `NC(=S)N/N=C/c1ccc(Br)cc1`, the half-maximal inhibitory concentration (IC50) in assay [1] (read-out: IC50) was 3.14 mM. In the case of `COc1ccc(/C=N/NC(N)=S)cc1`, the IC50 in assay [1] (read-out: IC50) was determined as 3.01 mM.

As for `COc1ccc(/C=N/NC(N)=O)cc1`, the 50% inhibitory concentration (IC50) result in assay [1] is on record as “Not Active”. `COc1ccc(/C=N/NC(N)=S)cc1O`: in assay [1] (read-out: IC50), the IC50 was found to be 3.41 mM. For the compound `COc1ccc(/C(CCCC(=O)O)=N/NC(N)=S)cc1`, the IC50 in assay [1] (read-out: IC50) worked out at 0.00177 mM. In addition, the Activity with Snake venom [3] was 41%; with Snake venom [4], 84%; with Snake venom [5], 100%; with Snake venom [6], “Dose-dependent effect”; with Snake venom [7] it was 31%. The “inhibition (INH)” value in the assay with Snake venom [2] was 100%. Regarding `NC(=S)N/N=C/c1ccccc1` [PHENYLTHIOSEMICARBAZONE], in assay [1] (read-out: IC50), the half-maximal inhibitory concentration (IC50) was 4.22 mM. Turning to `c1cnc2c(c1)ccc1cccnc12` [PHENANTHROLINE], in assay [1] (read-out: IC50), the IC50 was 0.47 mM.

On to `NC(=O)N/N=C/c1ccc(Cl)cc1`, for which the IC50 result in assay [1] is recorded as “Not Active”. On to `NC(=S)N/N=C/c1ccc(Cl)cc1`, for which the IC50 in assay [1] (read-out: IC50) was found to be 4.25 mM. Regarding `NC(=O)N/N=C/c1ccc(O)cc1O`, in assay [1], the IC50 entry is on record as “Not Active”.
